“And” between values parts separate entries of the source, which are not always exact repeats. Equal entries are not always repeated. “Also recorded” adds a separate entry of the source.
How the values were obtained:
[1] = test system: 3xTgAD mouse model; details: cited from earlier work
[2] = test system: Aβ levels; details: cited from earlier work
[3] = test system: AβPP/PS1 mice; assay: 2-day radial-arm water maze; assay type: in vivo, mouse
In short: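 2-day RAWM in AβPP/PS1 and WT littermates given vehicle or test compound daily. Compounds were dissolved in Tween-80 + DMSO, then diluted with vehicle. Mice were trained […] to find a goal-arm platform, alternating visible and hidden platform. Investigators were blind to treatment and genotype. Data are mean ± SEM, analysed by two-way repeated-measures ANOVA.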

[4] = test system: Aβ42-induced LTP impairment in hippocampal slices; assay type: cell-based, mouse; details: compound 650 nM co-administered with Aβ42 (200 nM, 20 min)
In short: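 Mouse transverse hippocampal slices (400 μm) were kept in an interface chamber at 29°C. Aβ42 oligomers were formed overnight at 4°C in ACSF, then diluted in vehicle. Test compound (Tween-80/DMSO stock diluted in vehicle) was perfused with Aβ42 for 20 min before tetanization, and responses were recorded for 120 min. Data are % of control or (co-treatment/Aβ42 alone)×100; mean ± SEM, repeated-measures two-way ANOVA.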

[5] = test system: calpain (calpain-generated spectrin fragment around 145 kDa); assay: Spectrin western blotting of hippocampal homogenates after in vivo treatment; design: species or system mouse
In short: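 Hippocampi were taken from mice given test compound or vehicle. Tissue was homogenized in 62.5 mM Tris-HCl pH 6.8, 3% LDS, 1 mM DTT, held 10 min at 4°C, sonicated and centrifuged (20,000 rpm, 5 min). Extracts (15 μg/lane; vehicle also 20 μg) ran on 3–8% Tris-Acetate gels. Blots were probed with spectrin and β-III-tubulin antibodies (1:1,000) for the ~145 kDa calpain fragment.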

[6] = Pharmacokinetic assessment in plasma; assay type: in vivo, ICR mice
In short: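 Male ICR mice (54 total; 3 groups of 18) were dosed i.p. with test compound in Tween-80 + DMSO diluted with vehicle. Plasma was separated by centrifugation (11,000 rpm, 5 min), stored at –80°C, and 25 μl was processed for LC/MS/MS. Calibration standards were spiked into heparinized blank mouse plasma at 3.00–10,000 ng/ml.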

[7] = test system: calpain 1; details: read-out: IC50 calpain 1; cited from earlier work
[8] = test system: mice; details: mouse, in vivo
[9] = test system: WT mice; details: mouse, in vivo, ip
[10] = test system: AβPP/PS1 mice; assay: Contextual fear conditioning; assay type: in vivo, mouse
In short: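 AβPP/PS1 and WT littermates got daily vehicle or test compound (Tween-80/DMSO, then vehicle-diluted). Training: one mouse per room, 2 min in the conditioning chamber, 0.50 mA foot shock for 2 s in the last 2 s, then 30 s more before returning to the home cage. Contextual freezing was scored. Investigators were blind to treatment and genotype; n = 8–18 per group; mean ± SEM, one-way ANOVA.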

[11] = daily treatment from age 2 months until 7 months

## CCN(CC)Cc1ccc(/C=C/c2ccccc2C(=O)NC(Cc2ccccc2)C(=O)C(N)=O)cc1 (centres unmarked) [A-705253]
[1]
  Activity in 3xTgAD mouse model: rescuing memory defects, and reducing levels of BACE enzyme, Aβ deposits, and overall neuroinflammation

## CC(C)C[C@H](NS(=O)(=O)c1ccccc1)C(=O)N[C@@H](C(C)C)[C@@H](O)c1c(-c2ccccc2)c1=O [BDA-410]
[2]
  Effect on Aβ levels: do not have any effect on Aβ levels

## CC(C)C[C@H](NC(=O)[C@H]1O[C@@H]1C(=O)O)C(=O)NCCCCN=C(N)N [E64]
[2]
  Effect on Aβ levels: do not have any effect on Aβ levels

## O=C(NCc1cn(-c2ccc(F)cc2)nn1)[C@H](Cc1cscn1)NC(=O)[C@H]1O[C@@H]1C(=O)O [NYC488]
[3]; WT littermates, treatment 2 to 3 months of age
  RAWM performance of WT littermates: did not affect the WT littermate performance
[3]; daily treatment from age 2 months until 3 months
  Spatial memory defect (2-day RAWM) in AβPP/PS1 mice: ameliorated the defect in spatial memory; also recorded: ameliorated the deficit in RAWM performance
[3]; [11]
  Spatial memory defect (2-day RAWM) in AβPP/PS1 mice: ameliorated the defect in spatial memory
[4]
  Rescue of Aβ42-induced LTP impairment (phenotypic screening): robust results; also recorded: surpassed E64 benchmark in the LTP rescue assay
[5]; i.p. treatment for 12 days, same doses as PK
  Prevention of calpain-generated spectrin fragments in hippocampus: dramatically reduced the amount of fragments
[5]; inferred from spectrin fragment decrease after systemic administration
  Ability to cross the blood-brain barrier and inhibit calpain in the brain: cross the blood-brain barrier (BBB) and inhibit calpain in the brain
[6]; i.p., equimolar dose (7.57/7.86/7.83 mg/kg)
  Absolute bioavailability: 41.3%
[6]; plasma, i.p., equimolar dose (7.57/7.86/7.83 mg/kg)
  Half-life: 0.6 h and ~ 0.6 h
[6]; upon i.p. injection
  Absorption: rapidly absorbed
[7]
  IC50: < 100 nM
[8]
  Clinical signs of toxicity after acute single dose at MTD: No clinical signs of toxicity
[9]
  Maximum tolerated dose (MTD): 200 mg/kg
[10]; daily treatment from age 2 months until 3 months, 7.57/7.86/7.83 mg/kg
  Contextual fear memory defect in AβPP/PS1 mice: ameliorated the defect in contextual fear memory
[10]; [11]
  Contextual fear memory defect in AβPP/PS1 mice: ameliorated the defect in contextual fear memory
